Ecoli WT expand: E. coli BW25113 growth inhibition, expanded screen. growth inhibition, % at 100 µM. OD600 absorbance. 98,000 tested, 0.15% active. AID 710;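 active = growth inhibition above about 50% at one test dose, limit read from the data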;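 also: growth measured after 20 h incubation at 37 °C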
tolC growth inh: blocks growth of E. coli BW25113 tolC mutant; OD615; growth inhibition, % at 10 µM (by protocol); 65,000 tested, 2.2% active;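 active = growth inhibition at or above a cutoff equal to the mean over every tested compound plus 3 SD, cut at about 60% in these data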;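 also: growth measured after 20 h incubation at 37 °C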
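Signal: optical density read at 615 nm; Assay system: E. coli ΔtolC::kan strain BW25113; Times: 20 h incubation with compound, 37 °C; Dosing: 10 µM final, single dose.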
PostGolgi yeast: growth inhibition of a yeast mutant, post-Golgi transport screen; post-Golgi transport phenotypic cell assay; inhibition, % at 10 µM; 98,000 tested, 0.9% active; AID 739;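 also: yeast cells grown in 1536-well plates; yeast grown about 18 h at 30C before absorbance read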
PostGolgi ctrl: growth of the yeast control strain, post-Golgi counter-screen; 98,000 tested, 5% active; inhibition, % at 10 µM; efflux-deficient yeast background strain, growth absorbance A615, 16 h
EphB4 ephrin blk: blocks human EphB4 binding to ephrin-B2. P54760. EphB4 LBD / TNYL-RAW-Alexa532 peptide, fluorescence polarization. inhibition, % at 7 µM. 97,000 tested, 0.15% active;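 active = inhibition above the screen-wide mean inhibition plus 3 SD, cut at about 15% in these data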;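 also: 0% = DMSO wells and 100% = excess unlabeled TNYL-RAW peptide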
* = called active by the depositor; / = not tested or not shown. Rows were chosen to be rich in hits. Some 6% of all compounds tested hit in one or more screens of this group. Rule as the data show it, unless noted: active = inhibition above about 30%; inactive = the rest.

SMILES	Ecoli WT expand	tolC growth inh	PostGolgi yeast	PostGolgi ctrl	EphB4 ephrin blk
Fc1ccccc1OCCSc1nnnn1-c1ccccc1	1	49	9	21	9
Cc1cc(C)c(S(C)(=O)=O)c(Oc2cccc(Cl)c2)n1	-8	/	32*	3	-1
N#CCCn1c(Cl)nc2ccccc21	8	-13	3	9	-2
Cc1cccn2c(=O)c3cc(C(=O)N4CCN(c5ccccc5)CC4)n(C)c3nc12	/	3	/	/	/
O=C(CN1C(=O)NC2(CCCCCCC2)C1=O)NC(=O)NCc1ccco1	8	16	8	38*	-3
NC(=S)Nc1cccc2cccnc12	5	/	11	35*	4
COC(=O)C1=C(C(=O)OC)SC(=C2C(=S)C(C)(C)N(C(=O)CC(C)C)c3ccccc32)S1	-2	/	0	7	-4
CC(C)(C)NC(=O)CSC(=Nc1ccc(F)cc1)NC#N	-2	/	-4	-4	-5
Cn1c(Cc2ccccc2)nnc1SCC(=O)c1cccs1	6	/	-8	-6	1
Cc1noc(/C=C/c2ccco2)c1S(=O)(=O)N1CCC(C(=O)N2CCc3ccccc3C2)CC1	-20	10	1	39*	-5
Cn1c(CNc2nc3ccccc3n2C)nc2ccccc21	-5	-4	1	-1	/
CC(=O)OC1c2ccccc2C(=O)N1Cc1ccccc1 (centres undefined)	23	/	-2	-1	-6
CN(c1cccc(Cl)c1)S(=O)(=O)c1cccc(C(=O)NC2=NCCS2)c1	6	/	4	12	4
O=[N+]([O-])c1cccc(-c2nc(-c3cccs3)c(-c3cccs3)[nH]2)c1	-5	/	-4	16	1
O=c1c2c(-c3cccs3)csc2ncn1-c1ccc(Br)cc1	-13	/	-14	38*	-7
Cc1cc(C)nc(SC2=CS(=O)(=O)c3ccccc32)n1	-2	-1	-4	3	-2
Cc1ccc(C(=O)NNC(=S)NC(=O)c2ccc(Cl)cc2)cc1	-6	/	-5	11	3
CCC(C)N(NC(C)=O)c1nc(Cl)nc(NC(C)(C)C)n1 (centres undefined)	-2	/	3	3	-4
Cc1nn(C(C)C(=O)NNC(=S)Nc2ccc(Cl)cc2)c(C)c1[N+](=O)[O-] (centres undefined)	6	/	-2	-3	1
CCOC(=O)Cn1c(=O)oc2cc(S(=O)(=O)Nc3ccc(F)cc3)ccc21	-2	13	-3	-5	0
CCN(CC)c1ccc(Nc2nc(N3CCOCC3)c3ccccc3n2)cc1	7	/	2	13	1
O=C1Nc2ccccc2C12OCC(COc1ccc(Cl)cc1)O2 (centres undefined)	12	93*	-9	23	6
CCOC(=O)c1[nH]c(C(=O)O)c(CCC(=O)OC)c1C	0	1	7	-1	1
CCOc1ccc(-c2nc(N)nc(C)c2-c2ccc(OC)c(OC)c2)c(O)c1	-3	-8	5	16	-3
COc1ccc(N2C(=O)C3CCCN3C2c2ccccc2F)cc1 (centres undefined)	5	-12	4	0	-8
SMILES	Ecoli WT expand	tolC growth inh	PostGolgi yeast	PostGolgi ctrl	EphB4 ephrin blk
CCOC(=O)c1c(-c2ccccc2)nnn1-c1nc(OCC)nc(N2CCCCC2)n1	2	75*	1	7	/
CC1=C(C(=O)OC2CCCCCC2)C(c2ccc(C)o2)C2=C(CCCC2=O)N1 (centres undefined)	-7	100*	0	15	/
Cc1noc(C(=O)N2CC3(C)CC2CC(C)(C)C3)c1Cl (centres undefined)	5	-5	-4	6	0
CC(=NCc1ccco1)c1c(O)n(C2CCCCC2)c(=O)[nH]c1=O	-6	11	18	44*	3
O=C1C=C(NCc2ccco2)CC(c2ccc(Cl)cc2)C1 (centres undefined)	-2	14	/	41*	-6
CS(=O)(=O)N(CC(=O)N/N=C/c1cccs1)c1cccc(Cl)c1Cl	17	/	0	11	1
Oc1ccc(Br)cc1-c1cc(-c2ccco2)[nH]n1	14	/	1	79*	-2
Clc1ccc(OCc2nn3c(C4CCCCC4)nnc3s2)cc1	-7	97*	12	42*	0
CN(C1=C(N2CCCCC2)C(=O)c2ccccc2C1=O)c1ccccc1	-19	/	-1	33*	8
Cc1nc2nc(-c3ccco3)[nH]n2c(=O)c1Cc1ccccc1	2	72*	5	1	2
COC(=O)C1=C(C)Nc2nnnn2C1c1ccccc1Cl (centres undefined)	/	/	/	/	4
CC(=O)Nc1cccc(NC(=O)CSc2nnc(Cc3cccn3C)n2-c2ccc(C)cc2)c1	-5	18	-5	8	16*
C=CCn1c(CCNC(=O)c2cccs2)nnc1SCC(=O)Nc1cccc(F)c1	3	/	3	15	8
COc1ccc2cc(C#N)c(N3CCN(Cc4nnnn4CCC(C)C)CC3)nc2c1	-14	39	-3	34*	8
N#Cc1nc(-c2ccccc2F)oc1NCCc1ccccc1	-3	/	20	13	12
O=C(Nc1ccccc1)Nc1cc(Cl)cc(Cl)c1	14	/	9	56*	0
O=C(CN1CCOCC1)Nc1cccc(Br)c1	5	-19	-4	31*	-3
Cc1ccc(NC(=O)NNC(=O)Cn2nc(-c3ccccc3)c(-c3ccccc3)c(C#N)c2=O)cc1	-8	/	4	-1	3
O=C(CSc1nnc2scc(-c3ccccc3)n12)Nc1ccc2c(c1)OCCO2	-11	59	1	37*	4
Clc1ccc(Nc2ccc(-n3ccnc3)nn2)cc1Cl	-2	/	9	34*	-5
Cc1nc(CS(=O)c2ccc(Cl)cc2)cc(NCc2ccc(Cl)cc2Cl)n1 (centres undefined)	0	/	4	35*	-3
O=C(c1cnn2c1NC(c1ccco1)CC2C(F)(F)F)N1CCN(c2cccc(Cl)c2)CC1 (centres undefined)	-5	57	1	65*	6
CN1CCN(Cn2cc(/C=C/C(=O)c3ccccc3)c3ccccc32)CC1	4	/	15	34*	-3
CC(=O)OCC(=O)NCc1ccc2c(c1)OCO2	10	-5	-6	30*	1
COC(=O)C1C(=O)c2c([nH]c(C(=O)OC3CCCC3)c2C)CC1C (centres undefined)	-8	-4	1	5	-2
SMILES	Ecoli WT expand	tolC growth inh	PostGolgi yeast	PostGolgi ctrl	EphB4 ephrin blk
O=C(c1ccco1)N(Cc1ccc([N+](=O)[O-])cc1)c1ccc(Cl)cc1	-14	/	-1	40*	4
Cc1ccc(CNC(=O)CCS(=O)(=O)c2cc(Br)cc3c2N(C(=O)C2CC2)CC3)o1	1	-4	-1	2	/
CC1CN(S(=O)(=O)c2ccc(NC(=O)CCN3C(=O)c4ccccc4C3=O)cc2)CC(C)O1 (centres undefined)	0	-3	4	-3	-3
CCCCC(CC)C(=O)Nc1ccccc1C(=O)NC(C)C (centres undefined)	9	-5	2	37*	-8
Cc1noc(/C=C/c2ccco2)c1S(=O)(=O)N1CCC(C(=O)NCc2ccco2)CC1	-4	-1	28	22	-4
CCOC(=O)C1CCCN(C(=O)Cc2c(F)cccc2Cl)C1 (centres undefined)	-5	3	35*	-3	-6
COCCn1nnnc1C(C(C)C)N(Cc1cccnc1)Cc1ccccc1Cl (centres undefined)	-4	14	1	38*	3
